# Test results taken from PubChem BioAssay AID1515 (The Scripps Research Institute Molecular Screening Center, 2009).
# Out of some 220,000 compounds screened, about 440 (0.2%) were called active. Many of the other results were omitted from the sample, so actives are more common in it than they were. A number with no mark means an inactive call.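 Rule for the calls: active = inhibition above the campaign mean of all tested compounds plus 3 SD (cut at about 14% in these data); inactive = the rest.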
# Target: Serine hydrolase RBBP9 (Homo sapiens) (UniProt O75884)
# Sequence (O75884 whole entry, looked up): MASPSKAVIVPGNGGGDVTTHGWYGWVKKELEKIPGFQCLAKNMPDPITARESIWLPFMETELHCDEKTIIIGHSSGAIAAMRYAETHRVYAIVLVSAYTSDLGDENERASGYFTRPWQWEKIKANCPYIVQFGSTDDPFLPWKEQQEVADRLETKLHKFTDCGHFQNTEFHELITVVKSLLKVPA
# Assay: human RBBP9 inhibitors, primary screen, biochemical, fluorescence polarization, FP-Rh probe, HTS (AID 1515);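 note: plate controls were DMSO wells with RBBP9 for no effect and wells lacking RBBP9 protein for full effect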
# Conditions: recombinant RBBP9, FP-Rh probe fluorescence polarization; at 7.94 µM; stronger effect = higher value
# In short: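 System: RBBP9 protein | Quantity: 2.5 µM RBBP9 dispensing solution, before mixing | Reagent: FP-Rh probe, 375 nM dispensing solution | Timing: Enzyme-compound preincubation 30 min, then probe labeling 45 min, 25 °C | Measured by: Fluorescence polarization | Read-out: % inhibition | Replication: One well per compound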
row,Compound,inhibition
1,O=C(NCc1ccccn1)c1ccc2nc(-c3ccco3)c(-c3ccco3)nc2c1,-0.69%
2,CSc1ccccc1NC(=O)CN(C)CC(=O)Nc1ccc(Cl)cc1[N+](=O)[O-],6.47%
3,COc1cc2c(cc1OC)CC1(CCCCC1)N=C2,-7.64%
4,COc1cc(C2C(C(=O)OCCC#N)=C(C)NC3=C2S(=O)(=O)c2ccccc23)cc(OC)c1OC (configuration not stated),21.6% (active)
5,O=c1[nH]c2cccnc2n1-c1ccc([N+](=O)[O-])cc1,4.37%
6,COCCN(Cc1nc(-c2ccc(C(F)(F)F)cc2)no1)C(C)C,15% (active)
7,Cc1cc(C(=O)OCC(=O)Nc2nnc(C(C)C)s2)c2ccccc2n1,-5.01%
8,COc1ccc(C(=O)NN2C(=O)C3C(c4ccccc4)C=CC(c4ccccc4)C3C2=O)cc1 (configuration not stated),-6.27%
9,CCn1c(CNC(=O)c2ccccc2)nnc1SCC(=O)N1CCN(c2ccccc2)CC1,-8.71%
10,CCOc1ccc2[nH]c(=O)c(C(c3nnnn3CCOC)N3CCOCC3)cc2c1 (configuration not stated),15.5% (active)
11,O=c1[nH]n(-c2ccc([N+](=O)[O-])cc2)c(=O)c2ccccc12,15.9% (active)
12,O=C1C=CC(=O)N1c1ccc(N2CCCCC2)cc1,14.7% (active)
13,Cc1ccc2nc(SCc3cn4c(C)cc(C)nc4n3)[nH]c2c1,-9.49%
14,O=C(NCC1CCN(Cc2ccccc2Cl)CC1)Nc1cccc(Cl)c1,-3.66%
15,CCCC(=O)Nc1ccc2c(c1)nc(CCNC(=O)c1ccco1)n2C,-8.19%
16,CC1(C)CC(=O)C2=C(C1)N=C1SCCC(=O)N1C2c1ccc(C(F)(F)F)cc1 (configuration not stated),-1.93%
17,CCN(CC)Cc1nc2sc(C)c(C)c2c(=O)[nH]1,0.79%
18,COc1ccc2c(c1)CC[C@@H]1[C@@H]2CC[C@]2(C)C(=O)CC[C@@H]12,-1.04%
19,COc1ccc(C(=O)CSc2nnc(-c3ccco3)o2)cc1,-6.2%
20,COc1ccccc1NC(=O)C1=C(C)NC(=O)NC1c1ccc(C)s1 (configuration not stated),-5.66%
21,Cc1ccc(CS(=O)(=O)CCC(=O)NC2CC2)cc1,-3.2%
22,COc1cc(/C=C2/C(=O)ON=C2C)ccc1OCc1cccc(F)c1,-10.5%
23,O=C(NNC1CC(=O)N(c2cccc(Cl)c2)C1=O)c1cccnc1 (configuration not stated),-9.81%
24,CC1CCN(C2=NC(=O)/C(=C/c3cn[nH]c3-c3ccccc3)S2)CC1,-1.8%

row,Compound,inhibition
1,COc1cc(OC)cc(-c2nc(=S)n3ccsc3n2)c1,0.8%
2,O=S(=O)(NC1CC1)c1ccc2c3c(cccc13)CC2,-3.01%
3,O=c1c2ccccc2nc2n1C(CSCc1cccc(C(F)(F)F)c1)CS2 (configuration not stated),-8.83%
4,CCOC(=O)c1sc(=NC(=O)/C=C/c2cccs2)n(C)c1C,-10.7%
5,Brc1cc(/C=N/n2cnnc2)oc1Br,-14.7%
6,COc1cccc(-c2nn(-c3ccccc3)cc2/C=C(\C#N)C(=O)NCCCn2ccnc2)c1,-15%
7,Oc1cccc2ccc(/C=C/c3ccc(Br)s3)nc12,-6.67%
8,O=C(NCc1ccccc1Cl)NC(=O)c1csc([N+](=O)[O-])c1,2.74%
9,Cc1nc(SCC(=O)N2CC(=O)Nc3ccccc32)c2c(C)c(C)sc2n1,-7.82%
10,COc1ccccc1P(=O)(c1ccccc1)c1ccccc1NC(C)=O (configuration not stated),4.53%
11,CC(C)C(=O)Nc1ccc(C(=O)NNC(=O)c2cccs2)cc1,3.67%
12,CCNC(=S)N1CCC(c2nc3cc(C)c(C)cc3[nH]2)CC1,-6.72%
13,O=C(C1CCCO1)N1CCN(C(=S)Nc2cccc(Cl)c2)CC1 (configuration not stated),-9.39%
14,CC(C)c1ccc2c(c1)c(SC(C)(C)C)c(CC(C)(C)C(=O)O)n2Cc1ccc(Cl)cc1,5.23%
15,CCN(C(=O)Cc1nc(N)n[nH]1)C1(C(=O)Nc2ccccc2)CCCCC1,4.99%
16,CCc1ccccc1NC1c2ccccc2C(=O)N1c1cccnc1 (configuration not stated),19.1% (active)
17,COc1cccc(NC(=O)NCc2ccc(F)cc2)c1,-0.62%
18,O=C1/C(=C\c2cccnc2)CN(Cc2ccccc2)C/C1=C\c1cccnc1,-6.31%
19,CCC(CC)c1nnc(NC(=O)/C=C/c2ccco2)s1,-5.03%
20,Cc1ccc(-c2nc(C)sc2CC(=O)O)cc1,-5.14%
21,CC(C)OCCCNC(=O)CNC(=O)c1cccs1,14.6% (active)
22,CC(=O)Nc1ccc(NC(=S)NC(=O)c2ccc([N+](=O)[O-])c(C)c2)cc1,6.76%
23,Cc1ccc(-c2cc(C(F)(F)F)n3nc(C(=O)N4CCCC4)cc3n2)cc1,-1.99%
